Kir21 block: inhibitors of mouse Kir2.1 inward-rectifier potassium channel; HEK293-Kir2.1, FluxOR thallium flux fluorescence; active compounds read low; AID 1672; actives 0.85% (n = 310,000); B-score at 10 µM;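 active = fluorescence ratio B-score at or below minus 3 SD of library scores, with starting-brightness B-score within 2 SD, cut at about -4.2 in these data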;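 note: channel flux triggered by added potassium and thallium sulfate stimulus; B-score of peak minus minimum fluorescence over baseline after thallium stimulus; more negative B-score means stronger Kir2.1 block with less thallium influx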
Target sequence (P35561 whole entry, looked up): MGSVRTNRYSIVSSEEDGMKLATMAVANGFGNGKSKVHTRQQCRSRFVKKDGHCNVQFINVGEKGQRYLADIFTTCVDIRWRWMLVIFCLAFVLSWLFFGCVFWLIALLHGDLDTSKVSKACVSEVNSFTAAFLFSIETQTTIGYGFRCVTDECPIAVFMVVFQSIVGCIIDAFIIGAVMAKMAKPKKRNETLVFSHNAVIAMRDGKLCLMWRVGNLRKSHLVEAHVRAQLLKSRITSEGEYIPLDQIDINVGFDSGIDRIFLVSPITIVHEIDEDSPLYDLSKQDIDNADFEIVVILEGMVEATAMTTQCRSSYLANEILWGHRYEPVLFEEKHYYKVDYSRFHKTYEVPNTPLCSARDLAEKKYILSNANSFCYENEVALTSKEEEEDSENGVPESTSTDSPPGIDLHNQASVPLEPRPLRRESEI
TRPC6 inhibitor: mouse TRPC6 channel inhibition. Q61143. HEK293-TRPC6, membrane potential dye, ACh-evoked depolarization; active compounds read low. B-score at 10 µM. actives 1.1% (n = 310,000);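 active = B-score under library mean minus 3 SD, initial fluorescence not abnormally high, positive integrated signal ratio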;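 note: B-score derived from integrated fluorescence ratio over the kinetic read; more negative B-score means stronger inhibition of depolarization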
TRPC4 inh: TRPC4 (mouse) channel inhibition; B-score at 10 µM; AID 2247; actives 0.39% (n = 300,000); HEK293 TRPC4beta/mu-opioid, DAMGO-evoked Fluo4 calcium flux; active compounds read low;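 active = B-score over 3 SD under the library average, no early fluorescence shift, positive overall ratio signal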
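Assay system: TRPC4beta/mu-opioid receptor HEK293 cell line; compound dosing: single concentration per test compound; detection: Fluo4 Ca2+ flux fluorescence; evaluation: per-well B score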
TRPC6 act: mouse TRPC6 channel activation. B-score at 10 µM. Q61143. HEK293-TRPC6 membrane potential dye fluorescence; active compounds read high. actives 0.13% (n = 310,000);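 active = B-score of the integrated fluorescence ratio above library mean plus 3 SD, and starting fluorescence ratio within library mean plus 5 SD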;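 note: higher score means more depolarization so channel activation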
TRPC4 PAM: TRPC4 (mouse) allosteric potentiation; Q9QUQ5; HEK293 TRPC4beta/mu-opioid, DAMGO EC20, Fluo-4 Ca2+ flux; active compounds read high; B-score at 10 µM; actives 0.42% (n = 310,000);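 active = B-score of calcium response area above 5 SD of library B-scores, with initial fluorescence ratio within 5 SD of library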;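 note: B-score of integrated fluorescence ratio over time as area under calcium response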
TRPC4 act: TRPC4 (mouse) channel activation; Q9QUQ5; HEK293 TRPC4beta/mu-opioid, Fluo4 calcium fluorescence; active compounds read high; B-score at 10 µM; actives 0.49% (n = 310,000); AID 2237;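 active = B-score above 5 SD of library B-scores, and initial fluorescence ratio not above library mean plus 5 SD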;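 note: positive B-score marks a calcium rise read as TRPC4 activation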
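System – HEK293 cells stably co-expressing mouse TRPC4beta and mu-opioid receptor · Signal – Fluo4 calcium-sensitive dye fluorescence, kinetic, 1 Hz baseline · Benchmarks – buffer (low) and maximal DAMGO (high) · Read-out – B score of integrated fluorescence ratio per well · Incubation – dye loading 45 min room temperature, 110 s kinetic read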
Starred values were filed as active, the others as inactive. Shown are actives, neighbours in structure and some others; about 3% of the full set was active somewhere.

Screening N#Cc1ncc(-c2ccc3c(c2)OCCOCCOCCOCCOCCO3)nc1C#N returned Kir21 block -2.33, TRPC6 inhibitor inactive, TRPC4 inh -6*, TRPC6 act inactive, TRPC4 PAM inactive and TRPC4 act inactive.
COc1ccc(C)c(NC(=O)NCCc2cnc[nH]2)c1 was read as Kir21 block -0.05, TRPC6 inhibitor inactive, TRPC4 inh inactive, TRPC6 act inactive, TRPC4 PAM inactive and TRPC4 act 129*.
CC(C)CNC(=O)c1cccc(NC(=O)c2ccc3c(c2)C(=O)N(C)C3=O)c1 was read as Kir21 block -0.13, TRPC6 inhibitor inactive, TRPC4 inh inactive, TRPC6 act inactive, TRPC4 PAM inactive and TRPC4 act inactive.
Screening COc1ccc(N2CCN(C(=O)c3ccc(N(C)S(=O)(=O)c4ccc(C)cc4)cc3)CC2)cc1 returned Kir21 block 0.2, TRPC6 inhibitor inactive, TRPC4 inh inactive, TRPC6 act inactive, TRPC4 PAM 38* and TRPC4 act 44*.
`CCN1CCN(c2ccc(S(=O)(=O)N3CCOCC3)cc2NC(=O)c2cc(Cl)nc3ccccc23)CC1` gave Kir21 block -1.05, TRPC6 inhibitor inactive, TRPC4 inh inactive, TRPC6 act inactive, TRPC4 PAM inactive and TRPC4 act 47*.
For Cc1cc(CN(C)Cc2ccc(OCC(O)CN(C)Cc3ccccc3)cc2)on1 (stereo unspecified) the results were Kir21 block -3.23, TRPC6 inhibitor inactive, TRPC4 inh inactive, TRPC6 act inactive, TRPC4 PAM inactive and TRPC4 act inactive.
For CCOc1ccccc1OCC(=O)Nc1cc(S(=O)(=O)N2CCCCC2)ccc1N1CCN(CC)CC1 the results were Kir21 block 0.24, TRPC6 inhibitor inactive, TRPC4 inh inactive, TRPC6 act inactive, TRPC4 PAM inactive and TRPC4 act 89*.
Cc1nc2nc(SCC(=O)NCCCN3CCCCCC3)nn2c(C)c1Cc1ccccc1Cl was read as Kir21 block -1.11, TRPC6 inhibitor inactive, TRPC4 inh inactive, TRPC6 act inactive, TRPC4 PAM inactive and TRPC4 act inactive.
Screening COc1ccc(N=C(c2ccccc2)c2c(C)[nH]n(-c3ccccc3)c2=O)c(OC)c1 returned Kir21 block -0.7, TRPC6 inhibitor inactive, TRPC4 inh inactive, TRPC6 act inactive, TRPC4 PAM inactive and TRPC4 act inactive.
Screening CCn1c2ccccc2c2cc(NC(C)=O)ccc21 returned Kir21 block 1.49, TRPC6 inhibitor inactive, TRPC4 inh inactive, TRPC6 act inactive, TRPC4 PAM inactive and TRPC4 act inactive.
Screening Nc1ncc(Br)cc1S(=O)(=O)Nc1cc(C(F)(F)F)cc(C(F)(F)F)c1 returned Kir21 block -2.9, TRPC6 inhibitor inactive, TRPC4 inh inactive, TRPC6 act inactive, TRPC4 PAM inactive and TRPC4 act 46*.
`Cc1ccc(NC(=O)CCN2CCC(Cc3ccccc3)CC2)cc1` gave Kir21 block -2.14, TRPC6 inhibitor inactive, TRPC4 inh inactive, TRPC6 act inactive, TRPC4 PAM inactive and TRPC4 act 96*.
COc1ccc(C(=O)Nc2ccccc2N2CCN(C(=O)c3ccccc3)CC2)cc1Br was read as Kir21 block 0.02, TRPC6 inhibitor inactive, TRPC4 inh -6*, TRPC6 act inactive, TRPC4 PAM inactive and TRPC4 act inactive.
`NS(=O)(=O)c1ccc(N2N=C(c3ccccc3)CC2c2ccccc2)cc1` (stereo unspecified) gave Kir21 block -0.19, TRPC6 inhibitor inactive, TRPC4 inh inactive, TRPC6 act inactive, TRPC4 PAM 11* and TRPC4 act inactive.
Screening Cc1c(C(=O)NCC(c2ccco2)N(C)C)oc2c(Cl)cccc12 (stereo unspecified) returned Kir21 block -0.79, TRPC6 inhibitor inactive, TRPC4 inh -8*, TRPC6 act inactive, TRPC4 PAM inactive and TRPC4 act inactive.
For Cc1c(OCC(=O)NC2CC(C)(C)NC(C)(C)C2)ccc2c3c(c(=O)oc12)CCC3 the results were Kir21 block -4.61*, TRPC6 inhibitor inactive, TRPC4 inh inactive, TRPC6 act inactive, TRPC4 PAM inactive and TRPC4 act inactive.
For CC(=O)c1ccc(N2CCN(C(=O)C(=O)c3c(C)[nH]c4ccccc34)CC2)cc1 the results were Kir21 block -0.5, TRPC6 inhibitor inactive, TRPC4 inh inactive, TRPC6 act inactive, TRPC4 PAM 10* and TRPC4 act inactive.
For COc1ccc(C2c3ccc4ccccc4c3Oc3ncn(CCCN(C)C)c(=N)c32)cc1 (stereo unspecified) the results were Kir21 block -7.2*, TRPC6 inhibitor inactive, TRPC4 inh inactive, TRPC6 act inactive, TRPC4 PAM inactive and TRPC4 act inactive.
For O=S1(=O)CCN(Cc2cccc(C(F)(F)F)c2)CC1 the results were Kir21 block -0.62, TRPC6 inhibitor inactive, TRPC4 inh inactive, TRPC6 act inactive, TRPC4 PAM inactive and TRPC4 act inactive.
For O=C(Nc1ccccc1N1CCN(C(=O)c2ccccc2)CC1)c1ccc(Br)o1 the results were Kir21 block -0.84, TRPC6 inhibitor inactive, TRPC4 inh -7*, TRPC6 act inactive, TRPC4 PAM inactive and TRPC4 act inactive.
`Cc1ccc(Nc2nc(NCCCN3CCOCC3)nc(N)c2[N+](=O)[O-])cc1` gave Kir21 block -0.49, TRPC6 inhibitor inactive, TRPC4 inh -6*, TRPC6 act inactive, TRPC4 PAM inactive and TRPC4 act inactive.
For CCOc1cc(CNCCN2CCOCC2)ccc1OCc1ccccc1Cl the results were Kir21 block -3.96, TRPC6 inhibitor inactive, TRPC4 inh inactive, TRPC6 act inactive, TRPC4 PAM inactive and TRPC4 act inactive.
Cc1ccccc1C(=O)NC1CC2CCC(C1)N2Cc1ccccc1 (stereo unspecified) was read as Kir21 block -1.38, TRPC6 inhibitor inactive, TRPC4 inh -5*, TRPC6 act inactive, TRPC4 PAM inactive and TRPC4 act inactive.
O=C(NCC1CCCO1)c1cc2nc(-c3ccco3)cc(C(F)(F)Cl)n2n1 (stereo unspecified) was read as Kir21 block -0.05, TRPC6 inhibitor inactive, TRPC4 inh inactive, TRPC6 act inactive, TRPC4 PAM inactive and TRPC4 act inactive.
`CCn1c(CCNC(=O)c2ccco2)nc2ccccc21` gave Kir21 block 0.24, TRPC6 inhibitor inactive, TRPC4 inh inactive, TRPC6 act inactive, TRPC4 PAM inactive and TRPC4 act inactive.
Cc1cccc(C)c1OCCCCN1CCCCC1 was read as Kir21 block -0.17, TRPC6 inhibitor inactive, TRPC4 inh inactive, TRPC6 act inactive, TRPC4 PAM inactive and TRPC4 act inactive.
For N#C/C(=C(/O)c1ccc(Cl)c([N+](=O)[O-])c1)c1nc2ccccc2[nH]1 the results were Kir21 block -1.69, TRPC6 inhibitor inactive, TRPC4 inh inactive, TRPC6 act inactive, TRPC4 PAM inactive and TRPC4 act inactive.

Screening results as filed in PubChem.
